Activity calls are given as the source filed them. The rule behind the calls is not given here. Square brackets hold non-standard residues; d marks the D form. Peptide text beside a SMILES is read from it. dTle = CC(C)(C)[C@@H](N)C(=O)O
How the values were obtained:
[1] = molecular target: T1, Neuropeptide S receptor (Mus musculus) (UniProt Q8BZP8); experiment: Agonist activity at mouse NPSR expressed in HEK293 cells up to 10 uM by calcium mobilization assay; type: functional, cell-based
T1 sequence (whole entry): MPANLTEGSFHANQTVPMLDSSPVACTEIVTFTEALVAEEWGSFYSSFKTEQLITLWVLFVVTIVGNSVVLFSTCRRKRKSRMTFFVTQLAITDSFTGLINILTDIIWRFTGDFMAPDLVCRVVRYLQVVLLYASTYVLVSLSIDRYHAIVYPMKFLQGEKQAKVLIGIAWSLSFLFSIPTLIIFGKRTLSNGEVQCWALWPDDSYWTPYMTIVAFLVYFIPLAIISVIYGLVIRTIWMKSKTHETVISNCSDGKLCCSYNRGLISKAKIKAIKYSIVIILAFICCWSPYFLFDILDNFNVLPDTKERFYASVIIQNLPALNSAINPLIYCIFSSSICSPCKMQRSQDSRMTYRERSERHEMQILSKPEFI
Summary of the method: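 HEK293 cells stably expressing mouse NPSR; intracellular calcium mobilization measured after peptide addition, concentration-response curves giving pEC50 and Emax as % over basal. Mean of at least four separate experiments performed in duplicate.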

[2] = molecular target: T1, Neuropeptide S receptor (Mus musculus); experiment: Antagonist activity at mouse NPSR expressed in HEK293 cells assessed as inhibition of NPS-induced response; type: functional, cell-based
Summary of the method: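 HEK293 cells stably expressing mouse NPSR, calcium mobilization. Inhibition response curves to test peptides against 30 nM NPS, run at 37 °C with three up-and-down mixing cycles right after antagonist injection to aid diffusion. Mean of at least four separate experiments performed in duplicate.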

[3] = molecular target: T1, Neuropeptide S receptor (Mus musculus); experiment: Antagonist activity at mouse NPSR expressed in HEK293 cells assessed as inhibition of NPS-induced response by Schild analysis; type: functional, cell-based
Summary of the method: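 Calcium mobilization in HEK293 cells stably expressing mouse NPSR, at 37 °C with three mixing cycles after antagonist injection. NPS concentration-response curves were run without and with antagonist at 0.1-10 µM, and pKB with 95% confidence limits was derived from the curve shifts. Mean ± SEM of four separate experiments in duplicate.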

[4] = molecular target: T1, Neuropeptide S receptor (Mus musculus); experiment: Antagonist activity at mouse NPSR expressed in HEK293 cells assessed as inhibition of NPS-induced increase in intracellular calcium mobilization by Schild analysis at room temperature; type: functional, cell-based
Summary of the method: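 Schild-type experiment in HEK293 cells expressing mouse NPSR by calcium mobilization, using NPS concentration-response curves with added antagonist, run under the earlier conditions without 37 °C and without post-injection mixing.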

B2 bradykinin receptor = molecular target: T2, B2 bradykinin receptor (Homo sapiens, UniProt P30411); experiment: Antagonist activity at human recombinant bradykinin 2 receptor expressed in CHO cells assessed as inhibition of bradykinin-induced intracellular calcium mobilization; type: functional, cell-based
T2 sequence (P30411 whole entry): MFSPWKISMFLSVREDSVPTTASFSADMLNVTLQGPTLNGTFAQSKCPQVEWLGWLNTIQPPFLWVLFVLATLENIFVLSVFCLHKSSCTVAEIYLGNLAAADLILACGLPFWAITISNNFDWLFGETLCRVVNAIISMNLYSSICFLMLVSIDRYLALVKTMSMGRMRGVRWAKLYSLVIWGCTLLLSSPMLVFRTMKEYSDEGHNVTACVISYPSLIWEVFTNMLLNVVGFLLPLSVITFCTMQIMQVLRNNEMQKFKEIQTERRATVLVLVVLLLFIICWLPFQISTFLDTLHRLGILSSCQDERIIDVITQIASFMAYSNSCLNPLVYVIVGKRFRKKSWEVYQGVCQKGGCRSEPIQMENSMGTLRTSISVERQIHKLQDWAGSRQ
Summary of the method: (§1)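 Calcium mobilization in human receptor cells. NK-1, B2 and UT recombinant in CHO. MOP, DOP, KOP and NOP in CHO cells carrying chimeric Gαqi5. Native PAR2 in A549 cells. Mean ± SEM of three experiments in duplicate.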

Urotensin-2 receptor = molecular target: T3, Urotensin-2 receptor (Homo sapiens, UniProt Q9UKP6); experiment: Antagonist activity at human recombinant urotensin 2 receptor expressed in CHO cells assessed as inhibition of urotensin 2-induced intracellular calcium mobilization; type: functional, cell-based
T3 sequence (Q9UKP6 whole entry): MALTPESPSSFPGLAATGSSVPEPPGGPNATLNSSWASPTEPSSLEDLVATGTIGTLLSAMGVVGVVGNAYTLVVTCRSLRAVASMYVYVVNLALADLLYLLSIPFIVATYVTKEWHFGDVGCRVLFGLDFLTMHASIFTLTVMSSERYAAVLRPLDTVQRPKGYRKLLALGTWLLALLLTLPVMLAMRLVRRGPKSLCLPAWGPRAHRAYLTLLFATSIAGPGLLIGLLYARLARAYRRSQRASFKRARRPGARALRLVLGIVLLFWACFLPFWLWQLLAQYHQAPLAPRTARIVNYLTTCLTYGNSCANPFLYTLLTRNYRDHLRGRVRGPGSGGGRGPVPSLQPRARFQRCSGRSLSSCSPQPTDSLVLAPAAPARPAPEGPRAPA

Mu-type opioid receptor [5] = molecular target: T4, Mu-type opioid receptor (Homo sapiens, UniProt P35372); experiment: Antagonist activity at human recombinant mu opioid receptor expressed in CHO cells coexpressing alphaqi5 assessed as inhibition of dermorphin-induced intracellular calcium mobilization; type: functional, cell-based
T4 sequence (P35372 whole entry): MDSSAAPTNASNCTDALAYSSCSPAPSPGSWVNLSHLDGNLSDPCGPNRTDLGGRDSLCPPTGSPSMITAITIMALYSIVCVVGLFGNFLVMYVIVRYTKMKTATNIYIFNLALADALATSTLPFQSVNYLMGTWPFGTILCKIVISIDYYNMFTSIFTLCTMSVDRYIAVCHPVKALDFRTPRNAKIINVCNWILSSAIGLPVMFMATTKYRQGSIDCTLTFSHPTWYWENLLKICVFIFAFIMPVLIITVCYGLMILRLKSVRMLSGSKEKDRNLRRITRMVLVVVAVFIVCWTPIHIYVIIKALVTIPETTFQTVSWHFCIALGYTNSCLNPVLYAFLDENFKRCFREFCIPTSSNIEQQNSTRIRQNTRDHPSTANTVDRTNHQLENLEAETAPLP

[6] = molecular target: T5, Delta-type opioid receptor (Homo sapiens, UniProt P41143); experiment: Antagonist activity at human recombinant delta opioid receptor expressed in CHO cells coexpressing alphaqi5 assessed as inhibition of DPDPE-induced intracellular calcium mobilization; type: functional, cell-based; summary of the method: as §1
T5 sequence (P41143 whole entry): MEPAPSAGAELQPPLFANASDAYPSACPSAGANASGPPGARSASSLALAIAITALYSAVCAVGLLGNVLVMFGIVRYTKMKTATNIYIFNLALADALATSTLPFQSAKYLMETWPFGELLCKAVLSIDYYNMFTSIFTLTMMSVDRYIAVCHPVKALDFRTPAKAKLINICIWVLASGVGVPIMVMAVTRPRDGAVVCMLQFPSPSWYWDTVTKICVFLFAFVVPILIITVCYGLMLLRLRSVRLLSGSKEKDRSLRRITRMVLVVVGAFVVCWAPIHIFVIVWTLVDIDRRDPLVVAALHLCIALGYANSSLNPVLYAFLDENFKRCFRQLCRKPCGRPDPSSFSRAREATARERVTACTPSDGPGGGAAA

[7] = molecular target: T6, Kappa-type opioid receptor (Homo sapiens, UniProt P41145); experiment: Antagonist activity at human recombinant kappa opioid receptor expressed in CHO cells coexpressing alphaqi5 assessed as inhibition of dynorphin A-induced intracellular calcium mobilization; type: functional, cell-based; summary of the method: as §1
T6 sequence (P41145 whole entry): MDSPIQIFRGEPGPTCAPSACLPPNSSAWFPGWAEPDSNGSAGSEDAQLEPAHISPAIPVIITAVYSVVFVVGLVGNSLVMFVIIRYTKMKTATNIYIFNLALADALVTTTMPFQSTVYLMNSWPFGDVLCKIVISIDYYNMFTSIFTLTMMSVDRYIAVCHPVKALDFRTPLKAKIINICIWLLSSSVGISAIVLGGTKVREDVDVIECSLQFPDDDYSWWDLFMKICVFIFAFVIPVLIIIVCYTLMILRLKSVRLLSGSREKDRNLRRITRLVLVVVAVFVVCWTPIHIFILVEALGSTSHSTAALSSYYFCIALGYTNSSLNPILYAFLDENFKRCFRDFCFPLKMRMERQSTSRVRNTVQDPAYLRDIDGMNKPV

Nociceptin receptor = Nociceptin receptor (Homo sapiens, UniProt P41146); experiment: Antagonist activity at human recombinant NOP receptor expressed in CHO cells coexpressing alphaqi5 assessed as inhibition of N/OFQ-induced intracellular calcium mobilization; type: functional, cell-based
Nociceptin receptor, sequence (P41146 whole entry): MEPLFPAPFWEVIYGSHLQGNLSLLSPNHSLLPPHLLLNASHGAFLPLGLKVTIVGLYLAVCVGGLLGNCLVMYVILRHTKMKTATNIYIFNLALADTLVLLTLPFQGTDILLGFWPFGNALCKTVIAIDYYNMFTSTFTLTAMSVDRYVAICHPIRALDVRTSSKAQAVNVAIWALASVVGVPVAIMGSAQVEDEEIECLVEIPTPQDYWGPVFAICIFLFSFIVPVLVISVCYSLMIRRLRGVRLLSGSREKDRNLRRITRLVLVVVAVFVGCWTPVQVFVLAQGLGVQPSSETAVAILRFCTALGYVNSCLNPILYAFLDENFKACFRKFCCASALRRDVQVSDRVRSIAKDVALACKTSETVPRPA

[8] = molecular target: T7, B2 bradykinin receptor (Homo sapiens) (UniProt P30411); experiment: Antagonist activity at human recombinant bradykinin 2 receptor expressed in CHO cells assessed as inhibition of bradykinin-induced intracellular calcium mobilization at up to 10 uM; type: functional, cell-based
T7 sequence (whole entry): T2 sequence (P30411 whole entry)
Summary of the method: (§2)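 Calcium mobilization in human receptor cells. NK-1, B2 and UT recombinant in CHO. MOP, DOP, KOP and NOP in CHO cells carrying chimeric Gαqi5. Native PAR2 in A549 cells. […] Mean ± SEM of three experiments in duplicate.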

Mu-type opioid receptor [9] = molecular target: T4, Mu-type opioid receptor; experiment: Antagonist activity at human recombinant mu opioid receptor expressed in CHO cells coexpressing alphaqi5 assessed as inhibition of dermorphin-induced intracellular calcium mobilization at up to 10 uM; type: functional, cell-based; summary of the method: as §2
[10] = molecular target: T5, Delta-type opioid receptor; experiment: Antagonist activity at human recombinant delta opioid receptor expressed in CHO cells coexpressing alphaqi5 assessed as inhibition of DPDPE-induced intracellular calcium mobilization at up to 10 uM; type: functional, cell-based; summary of the method: as §1
[11] = molecular target: T6, Kappa-type opioid receptor; experiment: Antagonist activity at human recombinant kappa opioid receptor expressed in CHO cells coexpressing alphaqi5 assessed as inhibition of dynorphin A-induced intracellular calcium mobilization at up to 10 uM; type: functional, cell-based; summary of the method: as §2
[12] = molecular target: T8, Proteinase-activated receptor 2 (Homo sapiens, UniProt P55085); experiment: Antagonist activity at human recombinant PAR2 expressed in A549 cells assessed as inhibition of SLIGKV-NH2-induced intracellular calcium mobilization; type: functional, cell-based
T8 sequence (P55085 whole entry): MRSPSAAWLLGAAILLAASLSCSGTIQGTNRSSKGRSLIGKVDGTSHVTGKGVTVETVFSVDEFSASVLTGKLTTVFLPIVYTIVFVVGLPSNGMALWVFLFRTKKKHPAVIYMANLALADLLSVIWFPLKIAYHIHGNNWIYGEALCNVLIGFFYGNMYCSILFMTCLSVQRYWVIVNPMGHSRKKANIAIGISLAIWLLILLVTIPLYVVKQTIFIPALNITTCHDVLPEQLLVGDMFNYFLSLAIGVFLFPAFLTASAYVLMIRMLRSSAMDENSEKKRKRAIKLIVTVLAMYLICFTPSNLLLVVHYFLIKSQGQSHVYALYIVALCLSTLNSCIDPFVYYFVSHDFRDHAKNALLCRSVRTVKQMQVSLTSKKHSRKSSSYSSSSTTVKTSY

[13] = molecular target: Proteinase-activated receptor 2 (Homo sapiens) (UniProt P55085); experiment: Antagonist activity at human recombinant PAR2 expressed in A549 cells assessed as inhibition of SLIGKV-NH2-induced intracellular calcium mobilization at up to 10 uM; type: functional, cell-based
Substance-P receptor = Substance-P receptor (Homo sapiens, UniProt P25103); experiment: Antagonist activity at human recombinant NK1 receptor expressed in CHO cells assessed as inhibition of substance P-induced intracellular calcium mobilization
Substance-P receptor, sequence (P25103 whole entry): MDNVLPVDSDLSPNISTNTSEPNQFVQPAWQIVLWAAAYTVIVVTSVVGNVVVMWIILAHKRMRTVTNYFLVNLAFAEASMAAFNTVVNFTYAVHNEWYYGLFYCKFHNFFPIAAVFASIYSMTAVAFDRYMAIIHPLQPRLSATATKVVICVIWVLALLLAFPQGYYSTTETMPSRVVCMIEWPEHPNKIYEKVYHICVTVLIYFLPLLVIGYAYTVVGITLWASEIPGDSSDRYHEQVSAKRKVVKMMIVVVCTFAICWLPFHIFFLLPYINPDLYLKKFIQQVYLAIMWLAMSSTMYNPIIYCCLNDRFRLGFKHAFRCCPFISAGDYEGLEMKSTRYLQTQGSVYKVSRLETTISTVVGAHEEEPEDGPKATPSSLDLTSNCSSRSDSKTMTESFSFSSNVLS

[14] = molecular target: T9, Neuropeptide S receptor (Homo sapiens) (UniProt Q6W5P4); conditions: HEK293
T9 sequence (whole entry): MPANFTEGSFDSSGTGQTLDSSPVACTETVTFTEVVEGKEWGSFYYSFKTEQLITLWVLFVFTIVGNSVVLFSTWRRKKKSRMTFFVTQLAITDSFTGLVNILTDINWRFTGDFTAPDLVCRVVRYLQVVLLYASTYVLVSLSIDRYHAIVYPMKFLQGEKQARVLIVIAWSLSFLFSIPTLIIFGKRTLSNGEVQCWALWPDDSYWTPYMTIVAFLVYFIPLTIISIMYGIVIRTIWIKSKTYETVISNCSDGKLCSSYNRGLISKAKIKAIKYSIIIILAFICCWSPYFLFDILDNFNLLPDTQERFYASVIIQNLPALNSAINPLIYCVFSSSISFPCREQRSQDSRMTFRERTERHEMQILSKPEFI

SMILES	Emax [1]	pKb [2]	Activity [3]	Emax [4] [%]	EC50 (B2 bradykinin receptor) [nM]	EC50 (Urotensin-2 receptor) [nM]	EC50 (Mu-type opioid receptor [5]) [nM]	EC50 [6] [nM]	EC50 [7] [nM]	EC50 (Nociceptin receptor) [nM]	Emax [8] [%]	Emax (Mu-type opioid receptor [9]) [%]	Emax [10] [%]	Emax [11] [%]	EC50 [12] [nM]	Emax [13] [%]	EC50 (Substance-P receptor) [nM]	pKb [14]
CSCC[C@H](NC(=O)CNC(=O)[C@@H](NC(=O)CNC(=O)[C@@H](NC(=O)[C@H](NC(=O)[C@H](CC(N)=O)NC(=O)[C@H](CCCNC(=N)N)NC(=O)[C@H](Cc1ccccc1)NC(=O)[C@@H](N)CO)C(C)(C)C)C(C)C)[C@@H](C)O)C(=O)N[C@@H](CCCCN)C(=O)N[C@@H](CCCCN)C(=O)N[C@H](C(=O)N[C@@H](CO)C(=O)N[C@@H](Cc1ccccc1)C(=O)N[C@@H](CCC(N)=O)C(=O)N[C@@H](CCCNC(=N)N)C(=O)N[C@@H](C)C(=O)N[C@@H](CCCCN)C(=O)N[C@@H](CO)C(=O)O)[C@@H](C)O (H-SFRN[dTle]VGTGMKKTSFQRAKS-OH)	inactive	7.06	Dose-dependent effect	< 50	0.0339	3.47	11	1.95	2.34	0.282	115	186	177	139	31600	445	0.049	–
CSCC[C@H](NC(=O)CNC(=O)[C@@H](NC(=O)CNC(=O)[C@@H](NC(=O)[C@H](NC(=O)[C@H](CC(N)=O)NC(=O)[C@H](CCCNC(=N)N)NC(=O)[C@H](Cc1ccccc1)NC(=O)[C@@H](N)CO)C(C)C)C(C)C)[C@@H](C)O)C(=O)N[C@@H](CCCCN)C(=O)N[C@@H](CCCCN)C(=O)N[C@H](C(=O)N[C@@H](CO)C(=O)N[C@@H](Cc1ccccc1)C(=O)N[C@@H](CCC(N)=O)C(=O)N[C@@H](CCCNC(=N)N)C(=O)N[C@@H](C)C(=O)N[C@@H](CCCCN)C(=O)N[C@@H](CO)C(=O)O)[C@@H](C)O (H-SFRN[dV]VGTGMKKTSFQRAKS-OH)	inactive	6.54	–	–	–	–	–	–	–	–	–	–	–	–	–	–	–	–
O=C(NCc1ccc(F)cc1)N1CCN2C(=O)OC(c3ccccc3)(c3ccccc3)C2C1 (stereo not given)	–	–	–	–	–	–	–	–	–	–	–	–	–	–	–	–	–	7.5

From ChEMBL document CHEMBL1136992, “Further studies at neuropeptide s position 5: discovery of novel neuropeptide S receptor antagonists” (J Med Chem, 2009)
